Out of some 330,000 compounds screened, about 350 (0.11%) were called active. The list comes from a sample in which actives are over-represented; it also holds similar structures and randomly drawn compounds. Values without a mark were called inactive.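 Rule for the calls: active = activation above the mean of all tested compounds plus 3 SD (cut at about 21% in these data); inactive = the rest.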
These molecules were tested against Caspase-3 (Homo sapiens) (UniProt P42574) (assay: activators of human procaspase-3 D3A mutant, primary screen, biochemical, absorbance, PC-3 D3A mutant, single concentration (AID 463141;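 note: 0% = DMSO alone and 100% = DMSO wells spiked with extra 5 µM PC-3 D3A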)). Settings: recombinant procaspase-3 D3A, Ac-DEVD-pNA absorbance 405 nm; at 8.5 µM; stronger effect = higher value.
Caspase-3 (Homo sapiens), sequence (P42574 whole entry D9A/D28A/D175A): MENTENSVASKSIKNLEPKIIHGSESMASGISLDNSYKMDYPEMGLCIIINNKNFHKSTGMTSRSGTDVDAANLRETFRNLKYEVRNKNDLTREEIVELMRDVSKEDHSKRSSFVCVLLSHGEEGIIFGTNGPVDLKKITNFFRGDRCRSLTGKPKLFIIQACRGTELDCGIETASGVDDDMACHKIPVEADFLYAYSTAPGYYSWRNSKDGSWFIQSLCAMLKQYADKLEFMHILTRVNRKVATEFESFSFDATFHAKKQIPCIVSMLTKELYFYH
Procedure, shortened: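 Evaluation: percent activation relative to control range; Material: Procaspase-3 D3A mutant, all three cleavage aspartates alanine; Compound: single dose, 8.5 µM nominal compound, 0.8% DMSO; Replication: one well per compound; Signal: absorbance at 405 nm, 0 and 120 min; Schedule: 1 h preincubation plus 2 h reaction at 25 °C.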

Row | SMILES | activation
1 | O=C(CN1CCC(O)(c2cccc(C(F)(F)F)c2)CC1)NCCc1ccccc1 | 2.72%
2 | C[C@@H]1CN([C@H](C)CO)C(=O)c2cc(NC(=O)NC3CCCCC3)ccc2O[C@H]1CN(C)S(C)(=O)=O | -10.4%
3 | NC(=O)c1nsc(C(=O)N(CCCN2CCOCC2)C(C(=O)NC2CCCCC2)c2ccc(Cl)cc2)c1N (configuration not stated) | -8.01%
4 | Fc1ccc(N2N=C(c3cccs3)CC2c2ccco2)c(F)c1 (configuration not stated) | 40% (active)
5 | O=C(COC(=O)c1cccc(Cl)c1)NC(=O)NCc1ccccc1 | 7.09%
6 | CC(=O)Oc1ccc2c(C)c(CC(C)O)c(=O)oc2c1 (configuration not stated) | 24.1% (active)
7 | O=S(=O)(N/N=C\c1cccn1-c1ccccc1)c1ccc2ccccc2c1 | 0.8%
8 | O=C1[C@H]2[C@@H](c3ccc(F)cc3)N3C(=O)N(c4ccc(C(F)(F)F)cc4)C(=O)[C@@]3(Cc3ccccc3)[C@H]2C(=O)N1C1CCCCC1 | 5.91%
9 | COc1ccc(CCNC(=O)COC(=O)C2CC2C)cc1 (configuration not stated) | 9.52%
10 | COc1cc(CN2CCN(Cc3ccc(C)cc3)CC2)c([N+](=O)[O-])cc1OC | 8.01%
11 | CCCNc1ncnc2sc(C)c(C)c12 | -0.52%
12 | Cc1cccc(C)c1N1C(=O)CN(Cc2ccccc2)C1=S | -3%
13 | O=C(Cn1nc(C(=O)O)c2ccccc2c1=O)Nc1ccc(F)cc1 | 2.68%
14 | COc1ccc2sc(-c3ccc(S(C)(=O)=O)cc3)c(C#Cc3cncn3C)c2c1 | -7.99%
15 | C=CCNc1nc(Nc2ccc(Cl)cc2)nc(OC)n1 | 3.18%
16 | COc1ccc(C2CC(c3cccs3)=NN2c2ccccc2)cc1 (configuration not stated) | -24.6%
17 | CCOc1ccc2nc(NCCNC(=O)C(C)(C)C)c(C)cc2c1 | -11.1%
18 | O=C(Nc1ccccc1Cl)/C(Cl)=C(\Cl)S(=O)c1ccccc1 (configuration not stated) | -26.7%
19 | Cc1nnc(SCC(=O)Nc2ncc3c(n2)CC(C)(C)CC3=O)s1 | -5.45%
20 | COCCNC(=S)Nc1cc(S(=O)(=O)N2CCOCC2)ccc1N1CCCCC1 | -18.3%
21 | CCN(CC)c1ccc(NC(=O)CN2CCN(c3ccccn3)CC2)cc1 | -5.15%
22 | COc1ccc(CN2[C@@H](CC(=O)O)c3cc(F)ccc3S2(=O)=O)cc1 | 3.51%
23 | ONC(=Nc1ccc(Cl)cc1)c1ccccc1Cl | 4.43%

Row | SMILES | activation
24 | Cc1ccc(Cl)cc1NC(=O)C1CCN(S(C)(=O)=O)CC1 | -5.8%
25 | COc1ccc(-c2noc(CCC(=O)N3CCN(c4cccc(C)c4)CC3)n2)cc1 | -0.7%
26 | O=C(NCC(=O)N(c1ccccc1)C(C(=O)NCC1CCCO1)c1ccccc1)c1cccs1 (configuration not stated) | -3.61%
27 | CCN(c1ccc2c(c1)OCO2)S(=O)(=O)c1cc(Br)cc2c1N(C(=O)C1CC1)CC2 | 5.06%
28 | COc1ccc2sc(-c3ccc(N(C)C)cc3)c(C#CCO)c2c1 | 21.1%
29 | CCCc1cc(=O)[nH]c(SCC(=O)Nc2ccc(C(=O)Nc3ccccc3OC)cc2)n1 | 0.24%
30 | Cc1ccc(N(C(=O)C(F)(F)F)C(C(=O)NC2CCCCC2)c2ccncc2)cc1C (configuration not stated) | -2.69%
31 | CC(C)OCCCNC(=O)CN1C(=O)/C(=C/c2ccccc2F)Oc2ccccc21 | -1.27%
32 | COc1ccc(-c2onc3ccc(C(C)=O)cc23)cc1 | 103% (active)
33 | CCCn1c(C)cc(C(=O)COC(=O)c2c(C)nn(-c3ccccc3)c2C)c1C | 0.04%
34 | COc1ccccc1NS(=O)(=O)c1ccc(C(=O)N2CCN(c3ccccc3O)CC2)cc1 | 21.8% (active)
35 | Oc1ccc(-c2onc3ccc(Cl)cc23)cc1 | -12.8%
36 | COc1cc(/C=C/C(=O)OCC(=O)Nc2cccc(Oc3ccccc3)c2)ccc1O | -1.86%
37 | O=C(NC1(C(F)(F)F)N=C2SCCN2C1=O)c1ccco1 (configuration not stated) | 1.41%
38 | Cc1cc(-c2nc(C)c(-c3nnc(SCC(=O)Nc4ccccc4)n3C)s2)no1 | -5.75%
39 | Cc1ccc(-c2nnc(Nc3ccc(C(=O)N(C)C)cc3)c3ccccc23)cc1S(N)(=O)=O | 6.07%
40 | COc1ccccc1C1C(C#N)=C(N)Oc2c1c(-c1ccccc1)nn2-c1ccccc1 (configuration not stated) | 3.18%
41 | COC(=O)c1nc2n(n1)C(c1ccc([N+](=O)[O-])cc1)C(C(=O)Nc1ccc(Cl)cc1)=C(C)N2 (configuration not stated) | 3.68%
42 | O=C(NCc1cccnc1)Nc1cccc(NC(=O)NCc2cccnc2)c1F | 2.89%
43 | CCCc1cc(=O)oc2c(C)c(OCC(=O)Nc3ccccn3)ccc12 | -8.09%
44 | CCC(C)(C)NC(=O)c1cc([N+](=O)[O-])ccc1N1CCCCC1 | -7.67%
45 | CC1=C(C(=O)OC(C)(C)C)C(c2ccc(Br)cc2)NC(=O)N1CCCC(=O)O (configuration not stated) | 1.2%
46 | COc1ccc(-c2sc3ccc(OC)cc3c2C#Cc2ccccn2)cc1 | 21.3% (active)

Row | SMILES | activation
47 | CCc1c(C)c2ccc(OC3CCCCC3=O)cc2oc1=O (configuration not stated) | 3.96%
48 | CC(NC(=O)c1ccccc1C(=O)O)c1ccc(-n2ccnc2)cc1 (configuration not stated) | -0.91%
49 | O=C(NCc1ccccn1)Nc1ccc(Cl)cc1 | -0.71%
50 | CCCC(=O)Nc1nc2ccc(NC(=O)c3c(F)c(F)c(OC)c(F)c3F)cc2s1 | 8.06%
51 | COc1ccc(S(=O)(=O)Nc2ccccc2C(=O)N2CCCC2)cc1C | 9.9%
52 | CC(OC(=O)c1ccc2noc(-c3ccccc3)c2c1)C(N)=O (configuration not stated) | -2.76%
53 | CCN(CC)S(=O)(=O)c1ccc(Cl)c(C(=O)NC(C)C(c2cccs2)N2CCCC2)c1 (configuration not stated) | 0.02%
54 | Cc1ccc(C(=O)N2CCCC(c3ccccc3)=N2)cc1 | 3.86%
55 | COc1ccc(Nc2ncc(C(=O)N3CCN(c4ccccc4OC)CC3)c3ccccc23)cc1 | 30.4% (active)
56 | CN(C)/C=C(/C(=O)c1ccc(F)cc1)S(=O)(=O)c1ccc(F)cc1 | 2.38%
57 | COc1cccc(C(=O)OCc2cc(=O)oc3c(C)c(C)ccc23)c1OC | 1.33%
58 | O=P(c1cccs1)(c1cccs1)c1cccs1 | -8.39%
59 | N#CC1(NC(=O)COC(=O)CSc2ccc(F)cc2)CCCCC1 | -6.99%
60 | CN(C)C(=O)N=NC(=O)N(C)C | -12.2%
61 | COC(=O)C1=C(C)N(C(C)c2ccccc2)C(=O)/C1=C\c1ccco1 (configuration not stated) | 1.04%
62 | O=C(CCNS(=O)(=O)c1ccccc1C(F)(F)F)Nc1ccncc1 | 1.72%
63 | COc1ccc(CCNC(=O)COC(=O)c2cc(=O)c3ccccc3o2)cc1 | -1.38%
64 | CN1CCN(CCNC(=O)Nc2ccccc2[N+](=O)[O-])CC1 | 4.28%
65 | CCCOn1c(-n2nc(C)cc2C)nc2ccccc2c1=O | 7.25%
66 | CC1CCCN(S(=O)(=O)c2ccc(N(C(=O)c3cnccn3)C(C(=O)NC3CCCCC3)c3cccs3)cc2)C1 (configuration not stated) | 3.94%
67 | N#Cc1ccc(C2N=C(c3ccccc3)NO2)cc1 (configuration not stated) | -2.62%
